Screens: PubChem BioAssay, several laboratories
STAT3 act: activators of IL-6 induced STAT3 signaling; activation (% of control), % at 5.6 µM; actives 0.91% (n = 190,000); U3A cells, IL-6 STAT3-luciferase reporter, luminescence; 100% = signal with IL-6 EC80 alone; AID 871;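 active = activation above the screen-wide mean of compound activation plus 3 SD, cut at about 130% in these data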
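Test system: human U3A cells carrying STAT3-luciferase construct; control set: IL-6-only wells as 100% reference; timing: compound pre-incubation 1 h before IL-6, then 6 h stimulation at 37 °C; also added: IL-6 stimulus at 33 ng/mL final; evaluation: % activation versus median of IL-6-stimulated wells; detection: reporter luminescence signal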
PPC-1+TRAIL kill: kills PPC-1 cancer cells in the presence of TRAIL | PPC-1 cells + TRAIL, ATPLite viability luminescence | cell killing (% activity), % at 4 µM or 5 µM | actives 0.41% (n = 220,000) | AID 1443;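 active = cell killing above 50% in the first pass at 4 µM, then a duplicate retest at 5 µM averaging 50% or more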
STAT3 blocker: STAT3 signaling inhibition. U3A cells, IL-6 STAT3-luciferase reporter, luminescence; host cell line lacks STAT1. inhibition, % at 5.5 µM. actives 0.89% (n = 190,000);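 active = inhibition above the mean inhibition across all screened compounds plus 3 SD, cut at about 44% in these data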
STAT1 inh: reduces IFN-gamma driven STAT1 reporter signal. NIH 3T3 STAT1-luciferase reporter, luminescence. inhibition, % at 5.5 µM. actives 0.35% (n = 200,000);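 active = inhibition above a set limit, the mean inhibition across all tested compounds plus 3 SD, cut at about 34% in these data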
C8 TRAIL sens: sensitizes caspase-8 expressing cells to TRAIL; inhibition (viability loss, TRAIL sensitization), % at 10 µM; NB7+C8 cells + TRAIL, ATPlite viability luminescence; actives 1% (n = 360,000);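 active = compounds causing at least 50% loss of cell viability in the single-dose screen, relative to plate controls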
PPC-1 tox: kills PPC-1 cells; cytotoxicity, % at 5 µM; PPC-1 viability, ATPlite luminescence, overnight; actives 50% (n = 1,200); shares compounds with PPC-1+TRAIL kill; AID 1447;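 active = reconfirmed compounds whose average cytotoxicity reaches 50% or more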
Numbers stand for hits; i = inactive; nt = no result given. Shown are actives, neighbours in structure and some others; about 1.8% of the full set was active somewhere.

SMILES	STAT3 act	PPC-1+TRAIL kill	STAT3 blocker	STAT1 inh	C8 TRAIL sens	PPC-1 tox
Cc1ccc(/C=C/c2nc3ccccc3c(=O)[nH]2)cc1	nt	93	nt	nt	93	92
CC(C)(C)c1ccc(C(=O)/C=C2\NC(=O)CS2)cc1	i	56	i	i	85	57
COc1cccc(-c2cc(=O)c3cc(NC(=O)c4ccccc4)ccc3[nH]2)c1	i	i	i	i	i	nt
Cc1cc(C(=O)COC(=O)c2ccc[nH]c2=O)c(C)n1C1CC1	i	i	i	i	i	nt
c1c2c(cc3sc(N4CCOCC4)nc13)OCCO2	i	63	89	51	78	60
CCOc1ccccc1N(CC(=O)Nc1c(C)n(C)n(-c2ccccc2)c1=O)S(=O)(=O)c1ccccc1	i	i	i	i	i	nt
C/C(=N\Nc1ccc(S(=O)(=O)Nc2ccccc2)cc1[N+](=O)[O-])c1ccncc1	i	i	i	i	nt	nt
O=[N+]([O-])c1ccc(O)c(C(C#Cc2ccccc2)N2CCOCC2)c1 (stereo not given)	nt	i	nt	nt	i	nt
COc1cccc(NC(=O)COC(=O)c2c(C)nn(-c3ccccc3)c2C)c1	nt	nt	nt	nt	i	nt
Cc1ccc(C(C)(c2ccc(N)cc2)c2ccc(N)cc2)cc1	nt	nt	nt	nt	i	nt
O=C(NCCS(=O)c1ccc(Cl)cc1)c1cccc(Cl)c1 (stereo not given)	i	i	i	i	i	nt
Cc1nn(C(C)(C)C)c(C)c1/C=N/OC(=O)Nc1ccc(Cl)cc1	nt	85	nt	nt	88	86
COC(=O)c1ccc(NC(=O)c2nc(S(=O)(=O)Cc3cccc(C)c3)ncc2Cl)cc1	nt	nt	nt	nt	i	nt
CCOC(=O)COc1ccc(S(=O)(=O)N2CCN(C(=O)OCC)CC2)cc1	i	i	i	i	i	nt
CCOc1ccccc1CNCc1ccc(C(=O)O)cc1	i	i	i	i	i	nt
O=[N+]([O-])c1ccc(N/N=C/c2ccc(O)c(O)c2O)c(S(=O)(=O)N2CCOCC2)c1	i	i	i	i	i	i
NS(=O)(=O)c1ccc(NC(=O)c2cc(=O)c3ccccc3o2)cc1	nt	nt	nt	nt	i	nt
C/C(=N\NC(=S)NCCc1ccccc1)c1cccs1	i	i	i	i	i	nt
CC(C)c1ccccc1NC(=O)COC(=O)c1cc([N+](=O)[O-])ccc1N1CCOCC1	nt	nt	nt	nt	i	nt
Cc1cnc(NC(=O)c2ccc(OCC3CCCO3)cc2)s1 (stereo not given)	i	83	78	51	87	86
COc1ccc(C(=O)NCC(=O)OCC(=O)c2ccc3c(c2)NC(=O)CO3)cc1OC	i	i	i	i	i	nt
CC(NC(=S)NC(=O)c1ccccc1)c1ccccc1 (stereo not given)	nt	nt	nt	nt	i	nt
CC1Cc2ccccc2N1S(=O)(=O)c1cnc(Cl)c(Cl)c1 (stereo not given)	nt	i	nt	nt	i	i
C[n+]1cccc(C(=O)Nc2ccccc2)c1	nt	nt	nt	nt	i	nt
Cc1ccc(-n2c(C)cc(C(=O)COc3cccnc3[N+](=O)[O-])c2C)cc1	i	i	i	i	i	nt
SMILES	STAT3 act	PPC-1+TRAIL kill	STAT3 blocker	STAT1 inh	C8 TRAIL sens	PPC-1 tox
COc1ccc(C(=O)N/N=C/c2ccccc2OC(=O)c2ccccc2)cc1	nt	nt	nt	nt	i	nt
COc1ccc(NC(=O)/C(C#N)=C\c2ccc(N3CCOCC3)o2)cc1	i	55	i	i	65	58
CCCS(=O)(=O)c1ncc(Cl)c(C(=O)Nc2ccc(S(=O)(=O)Nc3ncccn3)cc2)n1	nt	nt	nt	nt	i	nt
Cc1ccc(Nc2nc(Oc3ccc(OCc4ccccc4)nn3)nc(N3CCOCC3)n2)cc1	i	i	i	i	i	i
Cn1c(=O)c2[nH]c(CN3CCCCC3)nc2n(C)c1=O	nt	nt	nt	nt	i	nt
Cc1ccnc(NC(=O)c2ccccc2NC(=O)c2ccccc2)c1	nt	nt	nt	nt	i	nt
Fc1ccccc1-c1ccc(/C=N/Nc2nc3ccccc3[nH]2)o1	i	80	i	i	79	78
Clc1ccc(CSc2nc3ccncc3[nH]2)cc1	i	94	81	52	92	93
C=C1C(=O)O[C@@H]2C[C@@H](C)[C@@H]3C=CC(=O)[C@@]3(C)[C@@H](OC(C)=O)[C@H]12	nt	62	nt	nt	nt	52
O=C(NCc1ccccc1)C(C1CC1)n1c(=O)c(-c2ccco2)nc2ccccc21 (stereo not given)	nt	nt	nt	nt	i	nt
O=C(Nc1nc(-c2ccc(S(=O)(=O)N3CCCCCC3)cc2)cs1)c1ccccc1	i	i	i	i	i	nt
Oc1ccc(N=Nc2ccc3c(c2)OCCO3)c(O)c1	nt	65	nt	nt	72	66
Cc1ccc(NC(=O)c2cc3ccccc3o2)cc1S(=O)(=O)N(C)C	i	i	i	i	67	i
Cc1ccc(NC2=C/C(=N\S(=O)(=O)c3cccs3)c3ccccc3C2=O)c(C)c1	i	52	i	i	96	54
O=C(COC(=O)CCS(=O)(=O)c1ccccc1)NNC(=O)c1ccc([N+](=O)[O-])cc1	nt	nt	nt	nt	i	nt
COc1cc(CNCc2ccccn2)ccc1OCc1ccc(Cl)cc1Cl	i	i	i	i	i	nt
O=C(Nc1cccc(C(=O)N2CCN(Cc3ccccc3)CC2)c1)c1ccccc1	i	i	i	i	i	nt
COc1ccc(OC)c(S(=O)(=O)N2CCCC(C(=O)NCc3ccco3)C2)c1 (stereo not given)	nt	nt	nt	nt	i	nt
COCCn1c(-c2ccc(Br)cc2)csc1=Nc1cccnc1	i	i	i	i	i	i
CC(C)c1nc(NCC2CCCO2)c(C#N)c2c1COC(C)(C)C2 (stereo not given)	i	i	i	i	i	i
Cc1ccc(NC(=O)c2ccc(OC(=O)c3ccco3)cc2)cc1	i	i	i	i	i	i
Cc1ccc(Cn2ccsc2=NC(=O)CCl)cc1	i	91	i	i	98	91
Cc1cccc(-c2cc(N)n(-c3ccccc3)n2)c1	i	i	i	i	i	i
COc1ccc(-c2cc(C(=O)N3CCN(c4ccccn4)CC3)c3ccccc3n2)cc1	i	51	i	i	58	53
CCCCn1c2c(c(=N)c3ccccc31)CCC2	nt	i	nt	nt	i	nt
SMILES	STAT3 act	PPC-1+TRAIL kill	STAT3 blocker	STAT1 inh	C8 TRAIL sens	PPC-1 tox
O=C(Nc1ccc2c(c1)nc1n2CCSC1)c1ccccc1	i	57	i	i	62	i
CC(C)(C)c1ccc(-c2nnc(N)s2)cc1	i	i	i	i	71	i
CN(C(=O)CSc1nnc(-c2ccc(OC(F)F)cc2)n1N)C1CCS(=O)(=O)C1 (stereo not given)	nt	nt	nt	nt	i	nt
O=C(CSc1ncn[nH]1)Nc1nc(-c2ccccc2)cs1	i	i	i	i	i	i
O=C(COc1ccccc1Cl)OCC(=O)N1CCN(S(=O)(=O)c2ccccc2)CC1	i	i	i	i	i	i
COc1ccc(-c2nc3ccccc3s2)cc1	i	60	85	73	84	61
Cc1cccc(CN2C(=O)c3ccccc3Sc3ccc(C(=O)O)cc32)c1	nt	i	nt	nt	i	nt
N/C(=N\OC(=O)c1ccc(Cl)c([N+](=O)[O-])c1)c1ccccn1	i	i	i	i	i	nt
Cc1n[nH]c(=O)nc1N1CCN(c2ccccc2)CC1	i	i	i	i	i	i
